# Results from different studies.
# Compare with care: the assays were run in different laboratories.
# FLT3 ITD: Receptor-type tyrosine-protein kinase FLT3 (FLT3, Homo sapiens, UniProt P36888, ITD)
# FLT3 N841I: Receptor-type tyrosine-protein kinase FLT3 (FLT3, Homo sapiens, UniProt P36888, N841I)
# FLT3 D835V: Receptor-type tyrosine-protein kinase FLT3 (FLT3, Homo sapiens, UniProt P36888, D835V)
# FLT3 R834Q: Receptor-type tyrosine-protein kinase FLT3 (FLT3, Homo sapiens, UniProt P36888, R834Q)
# FLT3 K663Q: Receptor-type tyrosine-protein kinase FLT3 (FLT3, Homo sapiens, UniProt P36888, K663Q)
# FLT3: Receptor-type tyrosine-protein kinase FLT3 (FLT3, Homo sapiens, UniProt P36888)
# FLT3 D835Y: Receptor-type tyrosine-protein kinase FLT3 (FLT3, Homo sapiens, UniProt P36888, D835Y)
# FLT3 autoinhibited: Receptor-type tyrosine-protein kinase FLT3, autoinhibited (FLT3, Homo sapiens, UniProt P36888)
SMILES,target,assay,setting,remaining binding [%]
O=C(c1ccc(Nc2ncc(Cl)c(-c3ccc(Cl)s3)n2)cc1)N1CCC(N2CCCC2)CC1,FLT3 ITD,"binding, competition with immobilised ligand",1 µM,0.35
CN1CCN(c2ccc(Nc3nccc(-c4cccc([N+](=O)[O-])c4)n3)cc2C(F)(F)F)CC1,FLT3 N841I,binding,10 µM,0.05
CN(CCCC(F)(F)F)c1nccc(-c2cnn3ncccc23)n1,FLT3 D835V,binding,1 µM,84
COc1cnc(Nc2cccc(S(N)(=O)=O)c2)nc1N1CCN(c2ccccc2)CC1,FLT3 R834Q,"binding, competition with immobilised ligand",1 µM,54
O=C(c1ccc(Nc2nccc(-c3cc4ccccc4s3)n2)cc1)N1CCC(N2CCCC2)CC1,FLT3 N841I,"binding, competition with immobilised ligand",1 µM,3.6
O=C(Nc1c[nH]nc1C(=O)NC1CCNCC1)c1cc(F)cc(F)c1,FLT3 R834Q,"binding, competition with immobilised ligand",1 µM,94
CNCc1ccccc1-c1csc([C@H](C)Nc2nc(C)nc3cc(OC)c(OC)cc23)c1,FLT3 ITD,"cell-free assay, competition with immobilised ligand",1 µM,99
CC1CCCN1c1nccc(-c2cnn3ncccc23)n1 (centres unmarked),FLT3 K663Q,binding,1 µM,100
C=CC(=O)N1CCC(C(=O)NCC(=O)N2CCN(c3nc(-c4cnc(N)nc4C(F)F)nc(N4CCOCC4)n3)CC2)CC1,FLT3 R834Q,"binding, competition with immobilised ligand",1 µM,84
COc1ccnn2ncc(-c3ccnc(N(C)C)n3)c12,FLT3 N841I,binding,1 µM,100
COc1cnc(Nc2cccc(S(N)(=O)=O)c2)nc1N1CCN(c2ccccc2)C(=O)C1,FLT3 D835V,"binding, competition with immobilised ligand",1 µM,42
CN1CCN(c2ccc(Nc3nccc(-c4ccccc4)n3)cc2C(F)(F)F)CC1,FLT3 R834Q,binding,10 µM,15
CC1=C(C#N)C(c2ccc3c(c2)c(NC(=O)c2ccccc2C)nn3C)C(C#N)=C(C)N1,FLT3 K663Q,"cell-free assay, competition with immobilised ligand",1 µM,100
Cc1cnn2ncc(-c3ccnc(N(C)C)n3)c2c1,FLT3 N841I,binding,1 µM,100
CCS(=O)(=O)c1cc2cc(C[C@@](O)(CC(C)(C)c3ccc(F)cc3C(N)=O)C(F)(F)F)[nH]c2cn1,FLT3,"cell-free assay, competition with immobilised ligand",1 µM,97
O=C(NCC1CCOCC1)c1n[nH]cc1NC(=O)c1c(F)cccc1F,FLT3 R834Q,"binding, competition with immobilised ligand",1 µM,77
O=c1nc(-c2ccccn2)sc2ccccc12,FLT3 R834Q,"binding, competition with immobilised ligand",1 µM,100
c1cncc(-c2cccc(Nc3nccc(NC4CCCCC4)n3)c2)c1,FLT3 D835V,"binding, competition with immobilised ligand",10 µM,0
Cc1cnc(Nc2ccc(C(=O)N3CCC(N4CCCC4)CC3)cc2)nc1-c1cc2ccccc2s1,FLT3 D835Y,"binding, competition with immobilised ligand",1 µM,3.6
O=C1NC(c2ccccn2)Sc2ccccc21 (centres unmarked),FLT3 D835Y,"cell-free assay, competition with immobilised ligand",1 µM,86
O=C(c1ccc(Nc2ncc(Cl)c(-c3cc4ccccc4s3)n2)cc1)N1CCC(N2CCCC2)CC1,FLT3 autoinhibited,"binding, competition with immobilised ligand",1 µM,27
CNC(=O)[C@@H]1CC[C@@H](n2c(-c3ccc4cnccc4c3)nc3ccc(C(=O)NCc4cccc(C(N)=O)c4)cc32)C1,FLT3 autoinhibited,"binding, competition with immobilised ligand",1 µM,91
C[C@@H](c1ccc(-n2cnc3c(N)ncnc32)cc1)N1CCc2nn(C)c(Cc3ccccc3)c2C1=O,FLT3,"binding, competition with immobilised ligand",0.1 µM,100
Cc1cc(-n2nc(Cc3cc(F)cc(C(F)(F)F)c3)nc2C)ccc1C(N)=O,FLT3,"cell-free assay, competition with immobilised ligand",1 µM,100
C[C@@H]1CCN(c2nccc(-c3cnn4ncccc34)n2)C1,FLT3 autoinhibited,binding,1 µM,78
COc1ncc2cc3ccccc3nc2c1C#N,FLT3 D835V,"cell-free assay, competition with immobilised ligand",5 µM,100
CCN1CCN(Cc2ccc(C(=O)Nc3ccc(C)c(Oc4ccc5c(c4)CC(=O)N5)c3)cc2C(F)(F)F)CC1,FLT3 D835Y,"binding, competition with immobilised ligand",1 µM,100
C[C@@H]1CN(c2cc(-c3nn(C)c4ccc(OC5(C)CC5)cc34)ncn2)C[C@H](C)O1,FLT3 autoinhibited,"cell-free assay, competition with immobilised ligand",1 µM,77
Nc1ncc2c(n1)-c1c([nH]c3ccc(C#CC4CC4)cc13)CCCC2,FLT3 autoinhibited,"binding, competition with immobilised ligand",1 µM,82
N[C@H]1CCN(c2nccc(-c3cnn4ncccc34)n2)C1,"Receptor-type tyrosine-protein kinase FLT3 (FLT3, Homo sapiens, UniProt P36888, D835H)",binding,1 µM,92
O=C(NCCCN1CCOCC1)c1ccc(Nc2nccc(-c3cc4ccccc4s3)n2)cc1,FLT3 D835Y,"binding, competition with immobilised ligand",1 µM,18
CN(C)c1nccc(-c2cnn3ncccc23)n1,FLT3 autoinhibited,binding,1 µM,100
O=C(NCCCN1CCOCC1)c1ccc(Nc2ncc(Cl)c(-c3ccc(Cl)s3)n2)cc1,FLT3,"binding, competition with immobilised ligand",1 µM,7.7
CN(C)c1ncc(F)c(-c2cnn3ncccc23)n1,FLT3 N841I,binding,1 µM,75
COCCOc1nc(-c2ccc(Cl)nc2)nc2c1CN(C(=O)c1ncn3ccccc13)CC2,FLT3 D835V,"cell-free assay, competition with immobilised ligand",0.1 µM,100
